Measurements taken from PMC4104500 (Biochemistry, 2013).

Legend:
[1] = target: Human wild type CIB1 (calcium and integrin binding protein 1) (human) (UniProt Q99828); assay: ITC
[2] = target: T1, CIB1 (Homo sapiens, UniProt Q99828); assay: Isothermal titration calorimetry; format: binding
T1 sequence (Q99828 1-191): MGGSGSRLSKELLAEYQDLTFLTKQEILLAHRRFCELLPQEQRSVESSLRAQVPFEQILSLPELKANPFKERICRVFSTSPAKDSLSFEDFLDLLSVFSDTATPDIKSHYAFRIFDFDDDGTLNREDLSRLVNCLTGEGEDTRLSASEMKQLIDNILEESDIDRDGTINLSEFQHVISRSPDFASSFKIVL
Method in brief: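 Recombinant CIB1 from E. coli BL21(DE3), His tag removed by TEV, dialyzed into 50 mM HEPES pH 7.4, 150 mM NaCl, 0.1 mM CaCl₂ unless otherwise noted, at 100 µM in cell. Peptides (0.8–1 mM, same buffer) injected as 10 µL every 300 s at 15 °C or 26 °C. Dilution heats taken from post-saturation injections; one-site fit; TΔS and ΔG calculated.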

[3] = target: T2, Human wild type CIB1 (calcium and integrin binding protein 1) (human, UniProt Q99828 1-191); assay: ITC
T2 sequence (looked up): T1 sequence (Q99828 1-191)

[4] = target: T2, Human wild type CIB1 (calcium and …); assay: pull-down
[5] = ITC buffer without any NaCl, calculated value

integrin α4 cytoplasmic tail (CT) peptide
dH [1]: 32.7 kJ/mol

αIIb: synthetic cytoplasmic tail (CT) peptide of integrin αIIb; sequence in Table S1
TΔS ([2]; ITC buffer with 150 mM NaCl, calculated from ΔG = ΔH − TΔS): 17.1 kJ/mol
ΔG ([2]; ITC buffer with 150 mM NaCl, calculated from ΔG = −RT ln Ka): -33.4 kJ/mol
TΔS [2, 5]: -2.4 kJ/mol
ΔG [2, 5]: -31.7 kJ/mol

B1: integrin αV cytoplasmic tail (CT) peptide, wild type (peptide)
chain: LVFVMYRMGFFKRVRPPQEEQEREQLQPHENGEGNSET
Kd [3]: 4.3 µM
dH [3]: 7.3 kJ/mol
stoichiometry N [3]: 0.9

B2: MBP-αV cytoplasmic tail fusion protein (domain or fragment, human, UniProt P06756 1011-1048, looked up)
chain: B1 chain
binding result [4]: binds

B3: integrin α3 cytoplasmic tail (CT) peptide (peptide)
chain: IILLLWKCGFFKRARTRALYEAKRQKAEMKSQPSETERLTDDY
Kd [3]: 5.1 µM
dH [3]: 4.2 kJ/mol
stoichiometry N [3]: 1

B4: integrin α5 cytoplasmic tail (CT) peptide (peptide)
chain: LIYILYKLGFFKRSLPYGTAMEKAQLKPPATSDA
Kd [3]: 6.9 µM
dH [3]: 21.4 kJ/mol
stoichiometry N [3]: 0.9

B5: MBP-αIIb cytoplasmic tail fusion protein (domain or fragment, human, UniProt P08514 1014-1039, looked up)
chain: LVLAMWKVGFFKRNRPPLEEDDEEGE
binding result [4]: binds

B6: integrin αL cytoplasmic tail (CT) peptide (peptide)
chain: IFIVLYKVGFFKRNLKEKMEAGRGVPNGIPAEDSEQLASGQEAGDPGCLKPLHEKDSESGGGKD
Kd [3]: 3.2 µM
dH [3]: 8.2 kJ/mol
stoichiometry N [3]: 1.1
